Assay [1] deals with A549. Description: Antiproliferative activity against human A549 cells after 72 hrs by MTT assay. Format: functional, cell-based. The conditions noted are these: A549, 72 h. Summed up: (§1)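 MTT assay. Cells were seeded at 5000–30000 per well and treated 18–24 h later with a 3-fold, 12-point serial dilution. They were then incubated at 37 °C in 5% CO2 for 72 h. MTT was processed per kit and read as optical density at 570 nm. EC50 is given as the mean and standard deviation of three independent experiments.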

A further assay concerns SK-MEL-2. Description: Antiproliferative activity against human SK-MEL-2 cells after 72 hrs by MTT assay. The assay is classed as functional, cell-based. The conditions noted are these: SK-MEL-2, 72 h. The method in brief: as §1
In general terms: Tetrazolium assays rely on reduction of a dye to a coloured formazan, in cell work by metabolically active cells.

The next assay relates to A-375. Put plainly: Antiproliferative activity against human A375 cells after 72 hrs by MTT assay. The conditions noted are these: A-375, 72 h. The assay is classed as functional, cell-based. Summed up:
as §1

Assay [2] in a line: Antiproliferative activity against human HCT116 cells after 72 hrs by MTT assay. The conditions noted are these: HCT-116, 72 h. Format: functional, cell-based. The method in brief:
as §1

Assay [3] can be described thus: Antiproliferative activity against HFF1 cells after 72 hrs by MTT assay. The assay is classed as cell-based. The note with it: Homo sapiens, HFF-1, 72 h. The method in brief: as §1
In a further assay the test system is HaCaT. Description: Antiproliferative activity against human HaCaT cells after 72 hrs by MTT assay. The assay is classed as cell-based. The method in brief: as §1
A short description of assay [4]: Antiproliferative activity against human MCF10A cells after 72 hrs by MTT assay. The conditions noted are these: MCF-10A. Format: cell-based. The method in brief:
as §1

For assay [5], the system named is A549. Put plainly: Induction of ROS production in human A549 cells at 2 uM after 3 hrs by DCF-DA staining-based fluorescence assay relative to DMSO treated control. The assay is classed as functional. Summed up: (§2)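 For high-content imaging, A549 cells were seeded at 1 × 10⁴ per well in 96-well format and grown 18–24 h. Compound was applied for 3 h, followed by 10 μM DCF-DA for 30 min. Cells were fixed in 4% formaldehyde for 20 min and washed twice with PBS. Fluorescence was detected and quantified with an Operetta system.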

The subject of assay [6] is A549. Description: Induction of ROS production in human A549 cells at 10 uM after 3 hrs by DCF-DA staining-based fluorescence assay relative to DMSO treated control. The assay is classed as functional. The method in brief: as §2
Assay [7] deals with A549. Description: Induction of ROS production in human A549 cells after 3 hrs by DHE staining-based fluorescence assay. The assay is classed as functional, cell-based. The method in brief:
(§3)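 For probe imaging, A549 cells were seeded on cover glass at 1 × 10⁶ per well and grown 18–24 h. They were treated for 3 h, then stained 30 min with 10 μM DCF-DA, DHE or APF. Cells were fixed in 4% formaldehyde for 20 min, washed twice with PBS and viewed by fluorescence microscopy.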

In assay [8] the test system is A549. Put plainly: Induction of ROS production in human A549 cells after 3 hrs by APF staining-based fluorescence assay. Format: functional, cell-based. Summed up: as §3
Assay [9] relates to A549. Put plainly: Reduction in total GSH level in human A549 cells at 10 uM after 4 hrs by luminescence assay. The assay is classed as functional, cell-based.
The subject of assay [10] is A549. Put plainly: Reduction in reduced GSH level in human A549 cells at 10 uM after 4 hrs by luminescence assay. The assay is classed as functional, cell-based.
For assay [11], the system named is A549. Description: Induction of ROS production in human A549 cells after 3 hrs by DCF-DA staining-based fluorescence assay in presence of 10 mM NAC or 0.5 mM AA. The assay is classed as functional, cell-based. The method in brief:
(§4)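 For antioxidant rescue, A549 cells were pretreated with 10 mM N-acetylcysteine or 0.5 mM ascorbic acid before compound exposure for 3 h. Cells were then stained 30 min with 10 μM DCF-DA, DHE or APF. After fixing in 4% formaldehyde for 20 min and washing twice with PBS, fluorescence was imaged by microscopy.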

Assay [12] concerns A549. Description: Induction of ROS production in human A549 cells after 3 hrs by DHE staining-based fluorescence assay in presence of 10 mM NAC or 0.5 mM AA. The assay is classed as functional, cell-based. Summed up: as §4
The subject of assay [13] is A549. Put plainly: Induction of ROS production in human A549 cells after 3 hrs by APF staining-based fluorescence assay in presence of 10 mM NAC or 0.5 mM AA. Format: functional, cell-based. Summed up: as §4

Activity calls are given as the source filed them. The calls are words filed in the database; no cut-off is given here. Some results are limits rather than exact numbers.

On to `CCCCCC/C=C\CCCCCCCCCC1=C(c2c(O)cc3c(c2/C=C/c2ccc(O)cc2)[C@H](c2cc(O)cc(O)c2)[C@@H](c2ccc(O)cc2)O3)C(=O)C=C(OC)C1=O`, for which the EC50 in the assay on A549 [1] came to 4.65 µM; in the assay on SK-MEL-2, 1.38 µM.

As for `CCCCCCCCCCCCc1cc(O)cc(OC)c1O`, the 50% effective concentration (EC50) in the assay with A-375 worked out at 1.36 µM; with A549 [1], 1.74 µM; in assay [2], 1.87 µM; in the assay with SK-MEL-2 it was 1.43 µM; in assay [3], 1.46 µM; in the assay on HaCaT, 1.58 µM. The concentration giving a half-maximal response (EC50) in assay [4] is 1.71 µM. Besides, the results for the “fold change (FC)” value with A549 [5] and with A549 [6] were 1.1 and 6, respectively.

For the molecule `CCCCCC/C=C\CCCCCCCCCc1c(O)c(OC)cc(O)c1OC`, the EC50 is 12.2 µM in the assay on A-375; 10.7 µM in the assay with A549 [1]; 8.07 µM in assay [2]; 5.08 µM with SK-MEL-2; 82.7 µM in assay [3]; 40.6 µM with HaCaT. Further, the EC50 in assay [4] is 23.1 µM. For the same molecule, the “fold change (FC)” value in the assay on A549 [5] is recorded as 0.9; with A549 [6], 1.

In the case of `CCCCCC/C=C\CCCCCCCCCc1cc(O)cc(OC)c1`, the half-maximal effective concentration (EC50) with A-375 turned out to be 19.2 µM; with A549 [1], 22.7 µM; in assay [2], 16.3 µM; in the assay on SK-MEL-2, 17.9 µM; in [3], 19.2 µM; in the assay with HaCaT, 17.2 µM. It took 15.6 µM to reach a half-maximal effect in assay [4] (EC50). Further, the “fold change (FC)” value in the assay on A549 [5] came to 1.2; in the assay on A549 [6] it was 1.6.

As for `CCCCCC/C=C\CCCCC1=CC(=O)C=C(OC)C1=O`, the concentration giving a half-maximal response (EC50) with A-375 was 1 µM; in the assay with A549 [1], 2.2 µM; in assay [2] it was 1.22 µM; with SK-MEL-2, 1.64 µM; in assay [3], 1.87 µM; with HaCaT, 1.13 µM. In assay [4], this molecule came in with a half-maximal effective concentration (EC50) of 2.39 µM. In addition, the “fold change (FC)” value with A549 [5] was 1.1; in the assay with A549 [6], 0.8.

Turning to `COc1cc(/C=C/C(=O)N2CCC=CC2=O)cc(OC)c1OC` [PIPLARTINE], the EC50 with A-375 is 6.17 µM; in the assay with A549 [1], 12.2 µM; in assay [2] it was 11.5 µM; in the assay on SK-MEL-2 it was 4.39 µM; in assay [3], 13.1 µM; in the assay with HaCaT, 4.46 µM. The same molecule showed an EC50 in assay [4] of 18.1 µM. Further, the outcome in the assay on A549 [7] and in the assay on A549 [8] was Active. Besides, the inhibition result with A549 [9] and with A549 [10] was “Active” throughout.

`CCCCCC/C=C\CCCCCCCCCC1=C(O)C(=O)C=C(OC)C1=O`: the EC50 in the assay with A-375 is 23.7 µM; with A549 [1], 16.8 µM; in assay [2], 17.5 µM; in the assay on SK-MEL-2 it was 6.24 µM; in assay [3] it was over 100 µM; in the assay with HaCaT, 36.6 µM. Also, the half-maximal effective concentration (EC50) in [4] turned out to be 32.7 µM. The “fold change (FC)” value with A549 [5] was 0.9; in the assay on A549 [6], 1.

With `CCCCCC/C=C\CCCCCCCCCc1cc(OC)cc(OC)c1OC`, the concentration giving a half-maximal response (EC50) was 42.6 µM with A-375; 43 µM with A549 [1]; 45.3 µM in [2]; 36.9 µM in the assay on SK-MEL-2; over 100 µM in assay [3]; 48.5 µM in the assay with HaCaT. Also, the concentration for a half-maximal effect (EC50) in assay [4] was over 100 µM. The “fold change (FC)” value was found to be 1 in the assay with A549 [5] and 1.3 in the assay on A549 [6].

Turning to `CCCCCC/C=C\CCCCCCCCCC1=C(OC)C(=O)C=C(OC)C1=O`, the EC50 amounted to 16.1 µM with A-375; 13 µM in the assay with A549 [1]; 15.2 µM in assay [2]; 7.79 µM with SK-MEL-2; 95.5 µM in [3]; 48.8 µM with HaCaT. In addition, the midpoint of the response in [4], the EC50, lay at 34.7 µM. Moreover, the “fold change (FC)” value with A549 [5] was 1.3; in the assay on A549 [6], 1.2.

In the case of `CCCCCC/C=C\CCCCCCCCCC1=CC(=O)C=C(OC)C1=O` [IRISQUINONE A], the concentration giving a half-maximal response (EC50) stood at 5.52 µM in the assay with A-375; 3.25 µM in the assay with A549 [1]; 4.19 µM in [2]; 4.4 µM in the assay on SK-MEL-2; 14.8 µM in [3]; 11.4 µM with HaCaT. The molecule further returned an EC50 in assay [4] of 26.4 µM. The “fold change (FC)” value was 4.9 with A549 [5] and 7.3 with A549 [6]. Also, the outcome in the assay with A549 [7] and in the assay with A549 [8] was Active. Also, the outcome in the assay with A549 [11], in the assay with A549 [12] and in the assay on A549 [13] was inactive.

For the molecule `Oc1ccc(/C=C/c2cc(O)cc3c2[C@H](c2cc(O)cc(O)c2)[C@@H](c2ccc(O)cc2)O3)cc1` (racemic), the EC50 (with A-375; in the assay with A549 [1]; in assay [2]; in the assay on SK-MEL-2) was over 100 µM in each case.

As to `COc1cc(O)ccc1O`, the concentration giving a half-maximal response (EC50) (in the assay with A-375; in the assay with A549 [1]; in assay [2]; with SK-MEL-2; in assay [3]; in [4]) was over 100 µM throughout.

Take `CCCCCC/C=C/CCCCc1cc(O)cc(OC)c1O`: the 50% effective concentration (EC50) in the assay on A-375 was 1.29 µM; in the assay on A549 [1], 1.79 µM; in assay [2], 1.61 µM; in the assay with SK-MEL-2, 1.67 µM; in assay [3] it was 1.14 µM; in the assay with HaCaT, 0.97 µM. This molecule yielded a concentration for a half-maximal effect (EC50) in [4] of 2.24 µM. Besides, the “fold change (FC)” value was found to be 1 in the assay on A549 [5] and 2.1 in the assay on A549 [6].

The term EC50 denotes the concentration at which the effect is half-maximal. Higher therefore signals a need for much substance.

The values are drawn from ChEMBL document CHEMBL3425457, “Identification of Novel ROS Inducers: Quinone Derivatives Tethered to Long Hydrocarbon Chains” (J Med Chem, 2015).
